# Efflux pump inh = antifungal efflux pump inhibition, Nile Red retention; S. cerevisiae Candida pump triplex; inhibition, % at 10 µM; 330,000 compounds, 0.44% hits; AID 485275;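 active = plate passing quality check with inhibition over a set limit, or well fluorescence over plate mean plus 4 SD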;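 also: Nile Red retained in pooled yeast measured as flow cytometry median fluorescence; higher means more Nile Red kept so more efflux inhibition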
# SUMO Mot1 rescue = inhibitors of SUMOylation pathway: yeast Mot1-301 growth rescue; 320,000 compounds, 1% hits; S. cerevisiae Mot1-301 growth rescue, ATP luminescence, 38.5C; percent above DMSO median, 100 means doubled; AID 2716; growth rescue, % at 18.8 µM;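 active = every valid replicate shows activation above 250% relative to neutral control wells; inactive = the rest, any valid replicate at or below 250%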
# Beta cell apopt = blocks beta cell apoptosis; INS-1E cytokine-induced death, ATP luminescence, 48 h; percent of positive-control rescue, neutral wells zero; protection from apoptosis, % (no concentration beside the values); 300,000 compounds, 0.8% hits; AID 435005;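 active = Every replicate reaches about 75%, or at least half do and their mean reaches it too, limit read from the data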;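 also: higher means more ATP so stronger rescue from cytokine killing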
# WT yeast gro inh = growth inhibition of WT yeast, mitochondrial fusion screen | mitochondrial fusion phenotypic screen, WT strain | inhibition, % at 10 µM | 190,000 compounds, 2.1% hits; in the data active = inhibition above about 58%; tested in S. cerevisiae
# CSC inhib = blocks cancer stem cells. cancer stem cell-like cells viability, luminescence. inhibition, % at 7.5 µM. 300,000 compounds, 1.1% hits. AID 2717; in the data active = inhibition above about 75%; tested in HMLE shEcad cells
# T cruzi inh = T. cruzi replication inhibition; T. cruzi beta-gal in NIH3T3, luminescence, 90 h; inhibition, % (concentration not given with the values); 300,000 compounds, 1.4% hits; AID 1885;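 active = mean inhibition across valid replicates above about 55%, limit read from the data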;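 also: signal also drops with host cell toxicity which is not excluded here; higher percent means less beta-gal luminescence so fewer parasites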
#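 System: mouse NIH/3T3 fibroblasts infected with β-gal-expressing T. cruzi Tulahuen C4 / Input: NIH/3T3 cells, 5,000 per well / Buffer or medium: Low-serum DMEM with 2% FBS / Probe or stimulus: 5000 reporter trypomastigotes per well / Schedule: ≥90 h infection period, 3 h prior cell attachment / Measured by: GalScreen luminescence, 60 min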
# Numbers stand for hits; n = inactive; u = inconclusive; x = not tested or not shown. Only some compounds are listed: those with a hit (about 4.8% of all), similar ones and a draw of the others.
SMILES,Efflux pump inh,SUMO Mot1 rescue,Beta cell apopt,WT yeast gro inh,CSC inhib,T cruzi inh
COc1cc(NC(=O)CN2C(=O)NC(c3ccccc3)(c3ccccc3)C2=O)c(C)cc1[N+](=O)[O-],n,n,n,n,n,n
Cc1cccc(-c2oc3ccccc3c2C#CCCO)c1,n,n,n,x,89,n
COc1ccc(S(=O)(=O)N2CCN(Cc3ccc4c(c3)OCO4)CC2)cc1F,n,n,n,x,n,n
COc1ccc(CNC(=O)CCS(=O)(=O)c2ccc3c(c2)NC(=O)CS3)cc1,n,n,n,x,n,n
O=C(N/N=C(\Cc1ncc[nH]1)c1ccccc1)c1ccccc1,n,n,n,n,n,74
O=C(N/N=C(\c1ccccc1)c1cccnc1)c1cccc(F)c1,n,n,108,x,109,n
O=C(COC(=O)c1ccccn1)Nc1cccc(Cl)c1Cl,n,n,n,97,n,n
CCN(CC)CCCNc1ccc(-c2nnc(-c3ccc(OCC(C)C)cc3)o2)cn1,n,n,n,x,103,55
Cc1ccc(S(=O)(=O)Nc2ccccc2C(=O)Nc2nc(-c3ccc(F)cc3)cs2)cc1,n,n,99.3,73.9,n,n
Cc1ccc(CN(C(=O)COc2ccc(C)c(C)c2)C2CCS(=O)(=O)C2)o1 (stereo unspecified),n,n,n,x,n,n
CC(C)c1nc(SCC(=O)Nc2nc3c(s2)CCCC3)c2ccccc2n1,n,n,n,61.5,n,n
O=C(CCCN1C(=O)c2ccccc2C1=O)OC1CSCC1NC(=O)c1ccccc1 (stereo unspecified),n,299,n,n,n,n
CCCCc1ccc(-n2c(Cc3cccs3)n[nH]c2=S)cc1,n,n,n,74,n,n
CN(Cc1c(C(=O)N/N=C/c2cc(F)ccc2F)nnn1-c1nonc1N)C1CCCCC1,n,n,n,x,n,n
O=C(N/N=C/c1c[nH]c2ccccc12)c1[nH]c2ccc(Br)cc2c1-c1ccccc1,x,x,x,96,x,u
CC1=NOC(=O)/C1=C\c1ccc(-c2cc(Cl)ccc2Cl)o1,n,n,101,n,87,n
O=C(NC1CCCCNC1=O)c1ccco1 (stereo unspecified),n,n,x,x,x,n
CCOc1cc(C(=S)N2CCOCC2)ccc1OC(=O)c1cc(OC)c(OC)c(OC)c1,n,n,n,x,n,n
CC(NS(=O)(=O)c1ccccc1)C(=O)Nc1ccc2c(c1)OCCO2 (stereo unspecified),n,n,n,x,n,n
COc1ccc2cc(/C=N/O)c(Cl)nc2c1,n,n,x,n,x,n
O=C(Nc1ccc(Oc2ccc(Cl)cc2)c(Cl)c1)c1cc(I)cc(I)c1O,n,n,n,x,100,n
COc1cc(/C=C(\C#N)c2nc3ccccc3s2)cc([N+](=O)[O-])c1O,x,x,x,67,x,n
Cc1c(OC(C)C(=O)NCc2ccncc2)ccc2c3c(c(=O)oc12)CCC3 (stereo unspecified),n,n,n,x,n,n
C/C(=N\Nc1ncc(Cl)cc1Cl)c1ccccn1,x,x,x,n,x,68.5
Cc1ccc(C)c(N2CCN(C(=O)c3ccc(Cn4c(=O)[nH]c5ccccc5c4=O)cc3)CC2)c1,n,n,n,n,n,65
SMILES,Efflux pump inh,SUMO Mot1 rescue,Beta cell apopt,WT yeast gro inh,CSC inhib,T cruzi inh
CCCCc1c(C)nn(-c2nnc3c4ccccc4n(CC)c3n2)c1C,n,n,n,68,n,n
CC1CCCCN1C(=O)C(=O)c1cn(CC(=O)N2CCCCCC2)c2ccccc12 (stereo unspecified),n,n,n,x,n,64
N#Cc1ccccc1N1CCN(C(=O)c2ccc(NC(=O)c3ccc(Br)o3)cc2)CC1,n,n,n,x,n,x
O=C(CSc1ncnc2c1nnn2Cc1ccc(F)cc1)NC1CCCCC1,n,n,n,n,n,78.8
Oc1c(N=NC(=S)Nc2ccccc2F)c2ccccc2n1Cc1ccc(Cl)cc1,n,n,n,n,n,60.9
CCOC(=O)c1c(-c2ccccc2)oc2ccc(OCC(O)CNCCN(C)C)cc12 (stereo unspecified),n,n,n,x,n,78.5
Cc1cc([N+](=O)[O-])ccc1-c1ccc(/C=N/NC(=O)c2ccc(Br)o2)o1,n,n,n,x,88,n
CCC(C)n1ncn(-c2ccc(N3CCN(c4ccc(OCC5COC(Cn6cncn6)(c6ccc(Cl)cc6Cl)O5)cc4)CC3)cc2)c1=O (stereo unspecified),n,n,n,n,n,55
COc1ccc(NC(=S)N2CCC(c3ccccc3)C2)cc1 (stereo unspecified),n,n,x,x,x,n
CC1CCCN(C(=O)COC(=O)Cc2ccc(Cl)cc2)C1 (stereo unspecified),n,n,n,x,n,n
CS(=O)(=O)N(CC(=O)N1CCCCCC1)c1cccc([N+](=O)[O-])c1,n,n,n,x,n,n
O=C(N/N=C/C(Br)=C\c1ccccc1)c1n[nH]c2c1CCC2,n,n,n,n,x,n
CCOC(=O)c1cnc(-n2nc(C)cc2C)nc1NNc1nc(C)cc(C)n1,n,n,n,x,n,n
CCOc1cccc(CNc2ccc(O)cc2)c1OCc1ccccc1Cl,n,n,n,n,n,n
Cc1cc2c(cc1C)CSC(c1c(O)ccc3ccccc13)SC2,n,n,n,97,112,n
CCCN(CCC)CCCNC(=S)Nc1ccc2nc(N3CCN(C)CC3)cc(C)c2c1,n,n,n,n,n,57
COC(=O)C1Cc2c([nH]c3ccccc23)C2(CCN(Cc3ccccc3)CC2)N1 (stereo unspecified),n,n,x,x,x,71
CN(C)CCCN(C(=O)c1ccc(S(=O)(=O)N(C)Cc2ccccc2)cc1)c1nc2c(F)cccc2s1,n,n,n,x,n,n
Cc1nc(NCCc2cnc[nH]2)c2oc3ccccc3c2n1,n,n,x,n,x,71
COc1cccc2c(=O)c3c(cnn3C)n(C)c12,n,n,n,n,n,n
COc1cccc2c(=O)c3ccoc3n(C)c12,n,350,n,n,n,n
O=C(Nc1cc(C(F)(F)F)cc(C(F)(F)F)c1)c1ccc(Cn2cc(C(F)(F)F)ccc2=O)cc1,n,n,n,n,n,n
Cc1cc(C(=O)N/N=C/c2cc(Br)cc(Br)c2OC(=O)c2cccc(F)c2)n[nH]1,n,n,97,n,u,65
Nc1nc(-c2ccc(Cl)cc2)c(N=Nc2ccc(S(=O)(=O)N3CCOCC3)cc2)s1,n,n,n,n,n,59
COc1ccc(-c2nc3cnccn3c2NCc2ccccc2)cc1SC1CCCCC1,n,n,n,x,n,n
SMILES,Efflux pump inh,SUMO Mot1 rescue,Beta cell apopt,WT yeast gro inh,CSC inhib,T cruzi inh
CC(C)c1ccc(NC(=O)COc2ccccn2)cc1,n,n,n,n,n,56
COc1ccc(C(C)=O)cc1CSc1nnc(Nc2ccc(C)cc2C)s1,n,n,n,61,n,n
O=C(NC(=S)Nc1cccc(O)c1)C1CCCCC1,n,n,n,x,n,x
CCNC(=S)N1CCN(c2ccc([N+](=O)[O-])cc2)CC1,n,n,x,n,n,n
Cc1cccc(C(=O)Nc2ccc(NC(=O)c3ccccc3)cc2)c1,n,n,n,x,n,n
Cc1ccc(C(=O)N(CCC2=CCCCC2)c2c(N)n(Cc3ccccc3)c(=O)[nH]c2=O)o1,n,n,n,x,n,n
CCN(CC)CCC(c1ccc2c(c1)OCO2)c1c(O)cc(OC)cc1OC (stereo unspecified),n,n,n,x,n,n
COc1ccccc1NC(=O)c1csc2c1CCCC2,n,n,n,n,n,n
